Experimental data: ChEMBL document CHEMBL1926661, “The arginine mimicking β-amino acid β³hPhe(3-H₂N-CH₂) as S1 ligand in cyclotheonamide-based β-tryptase inhibitors” (Bioorg Med Chem, 2011)

How the values were obtained:
[1] = Inhibition of trypsin
[2] = Inhibition of human beta-tryptase
Homo sapiens = organism: Homo sapiens; test: Selectivity ratio of Ki for Trypsin to Ki for human beta-tryptase
[3] = Inhibition of human mast cell tryptase-beta using chromogenic substrate
[4] = Metabolic stability in human serum assessed as compound remaining at 200 uM after 48 hrs by RP-HPLC analysis; type: ADME, cell-free; settings: read-out: Stability
In short: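 Compound at 200 μM incubated in undiluted human plasma or human serum at 37 °C for up to 48 h. At time points, samples were acidified with an equal volume of 0.1% TFA and centrifuged at 8000 × g for 10 min. Supernatants were analysed by C18 RP-HPLC using a linear H₂O/MeCN (0.1% TFA) gradient over 200 min to quantify remaining intact inhibitor.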

Kallikrein-1 = Kallikrein-1 (Homo sapiens, UniProt P06870); test: Inhibition of tissue kallikrein
Kallikrein-1, sequence (P06870 whole entry): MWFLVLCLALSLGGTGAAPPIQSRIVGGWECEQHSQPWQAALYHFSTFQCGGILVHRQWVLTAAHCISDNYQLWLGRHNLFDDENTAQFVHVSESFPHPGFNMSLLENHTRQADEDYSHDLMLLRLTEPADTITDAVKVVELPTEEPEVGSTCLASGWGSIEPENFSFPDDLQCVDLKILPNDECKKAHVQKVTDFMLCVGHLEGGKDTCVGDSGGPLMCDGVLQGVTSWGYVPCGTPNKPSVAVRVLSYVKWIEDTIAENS

Coagulation factor X = Coagulation factor X (Homo sapiens, UniProt P00742); test: Inhibition of factor 10a
Coagulation factor X, sequence (P00742 41-179 limits assumed): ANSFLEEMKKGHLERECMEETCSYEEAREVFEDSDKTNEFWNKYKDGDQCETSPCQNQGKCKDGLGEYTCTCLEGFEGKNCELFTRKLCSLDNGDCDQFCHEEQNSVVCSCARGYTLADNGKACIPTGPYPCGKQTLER
Coagulation factor X, sequence (P00742 235-488 limits assumed): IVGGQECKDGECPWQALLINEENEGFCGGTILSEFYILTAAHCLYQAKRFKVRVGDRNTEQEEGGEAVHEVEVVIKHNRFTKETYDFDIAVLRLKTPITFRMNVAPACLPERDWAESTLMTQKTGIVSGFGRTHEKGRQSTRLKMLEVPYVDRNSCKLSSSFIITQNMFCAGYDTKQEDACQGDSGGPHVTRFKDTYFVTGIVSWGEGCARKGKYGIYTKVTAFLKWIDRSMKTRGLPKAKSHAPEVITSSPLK

Prothrombin = Prothrombin (Homo sapiens, UniProt P00734); test: Inhibition of thrombin
Plasma kallikrein = Plasma kallikrein (Homo sapiens, UniProt P03952); test: Inhibition of plasma kallikrein
Plasma kallikrein, sequence (P03952 20-390 limits assumed): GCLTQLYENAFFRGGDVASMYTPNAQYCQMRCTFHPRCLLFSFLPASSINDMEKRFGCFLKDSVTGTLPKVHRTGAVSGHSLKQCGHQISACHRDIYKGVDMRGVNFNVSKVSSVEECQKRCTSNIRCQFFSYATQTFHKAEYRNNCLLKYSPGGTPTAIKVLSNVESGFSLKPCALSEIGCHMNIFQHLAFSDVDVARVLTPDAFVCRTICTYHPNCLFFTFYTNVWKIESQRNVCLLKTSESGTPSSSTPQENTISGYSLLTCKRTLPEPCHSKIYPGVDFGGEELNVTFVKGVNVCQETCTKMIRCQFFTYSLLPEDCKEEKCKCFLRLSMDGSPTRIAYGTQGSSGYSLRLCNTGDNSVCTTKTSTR
Plasma kallikrein, sequence (P03952 391-638 limits assumed): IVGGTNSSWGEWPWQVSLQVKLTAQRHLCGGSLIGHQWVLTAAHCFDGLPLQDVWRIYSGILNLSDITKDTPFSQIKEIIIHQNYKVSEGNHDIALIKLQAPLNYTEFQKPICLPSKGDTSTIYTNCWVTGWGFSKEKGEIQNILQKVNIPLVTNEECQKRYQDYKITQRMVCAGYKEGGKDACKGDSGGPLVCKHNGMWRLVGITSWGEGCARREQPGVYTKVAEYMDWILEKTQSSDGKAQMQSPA

[5] = Inhibition of beta-tryptase

SMILES	Ki [1]	Ki [2]	Ratio Ki (Homo sapiens)	remaining at 48 h, 200 µM [4]	Ki (Kallikrein-1)	Ki (Coagulation factor X)	Ki (Prothrombin)	Ki (Plasma kallikrein)	Ki [5]	Ki [3]
CC[C@H](C)[C@H]1NC(=O)C[C@H](CCCNC(=N)N)NC(=O)[C@@H]2CCCN2C(=O)[C@@H](NC(C)=O)CNC(=O)/C=C/[C@H](Cc2ccc(O)cc2)NC1=O	30 µM	40 µM	0.8							
COC(=O)C(Cc1cccc(CN)c1)NC(C)=O (racemic)	400 µM								14 µM	
CC[C@H](C)[C@H]1NC(=O)C[C@H](CCCCN)NC(=O)[C@@H]2CCCN2C(=O)[C@@H](NC(C)=O)CNC(=O)/C=C/[C@H](Cc2ccc(O)cc2)NC1=O	230 µM	380 µM	0.6							

The next lines start with results.

Ki [1]	Ki [2]	Ratio Ki (Homo sapiens)	remaining at 48 h, 200 µM [4]	Ki (Kallikrein-1)	Ki (Coagulation factor X)	Ki (Prothrombin)	Ki (Plasma kallikrein)	Ki [5]	SMILES	Ki [3]
50 µM		2000	81%	1300 µM	360 µM	330 µM	2000 µM		CC[C@H](C)[C@H]1NC(=O)C[C@H](Cc2cccc(CN)c2)NC(=O)[C@@H]2CCCN2C(=O)[C@@H](NC(=O)CCCCCN)CNC(=O)/C=C/[C@H](Cc2ccc(O)cc2)NC1=O	0.025 µM
100 µM		170	95%	1800 µM	310 µM	680 µM	3300 µM		CC[C@H](C)[C@H]1NC(=O)C[C@H](Cc2cccc(CN)c2)NC(=O)[C@@H]2CCCN2C(=O)[C@@H](NC(C)=O)CNC(=O)/C=C/[C@H](Cc2ccc(O)cc2)NC1=O	0.6 µM
10 µM	0.007 µM	1400							CC[C@H](C)[C@H]1NC(=O)C[C@H](CCCNC(=N)N)NC(=O)[C@@H]2CCCN2C(=O)[C@@H](NC(=O)CCCCCN)CNC(=O)/C=C/[C@H](Cc2ccc(O)cc2)NC1=O	
